Screening data (PubChem)
A selection: hits, their analogues and other compounds. The true share with any hit is near 4.3%.
ALR H2O2 inh: blocks human ALR sulfhydryl oxidase activity; P55789; purified ALR, DTT oxidation, H2O2 HRP-luminol luminescence; inhibition, % (concentration not given with the values); 290,000 tested, 3.8% active;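 active = mean replicate inhibition above about 79%, with every replicate also reaching it, limit read from the data; inconclusive = only one of the two criteria met; inactive = mean below limit and not every replicate reaching it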
Target sequence (P55789 whole entry, looked up): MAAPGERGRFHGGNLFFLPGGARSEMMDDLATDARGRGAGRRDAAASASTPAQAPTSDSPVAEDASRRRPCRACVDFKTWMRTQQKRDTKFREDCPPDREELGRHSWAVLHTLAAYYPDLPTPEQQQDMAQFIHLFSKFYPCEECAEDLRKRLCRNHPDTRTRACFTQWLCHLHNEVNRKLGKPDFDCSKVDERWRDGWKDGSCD
Rtt109 HAT inh: C. albicans Rtt109 histone acetyltransferase inhibition; Q5AAJ8; purified Rtt109/Vps75, ThioGlo CoA-SH fluorescence, 4 h; inhibition, % at 34.9 µM; 330,000 tested, 0.16% active; AID 540336;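 active = inhibition of at least 50% in every replicate; inconclusive = best replicate reaches 50% inhibition but some replicates fall short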
Target sequence (Q5AAJ8 whole entry, looked up): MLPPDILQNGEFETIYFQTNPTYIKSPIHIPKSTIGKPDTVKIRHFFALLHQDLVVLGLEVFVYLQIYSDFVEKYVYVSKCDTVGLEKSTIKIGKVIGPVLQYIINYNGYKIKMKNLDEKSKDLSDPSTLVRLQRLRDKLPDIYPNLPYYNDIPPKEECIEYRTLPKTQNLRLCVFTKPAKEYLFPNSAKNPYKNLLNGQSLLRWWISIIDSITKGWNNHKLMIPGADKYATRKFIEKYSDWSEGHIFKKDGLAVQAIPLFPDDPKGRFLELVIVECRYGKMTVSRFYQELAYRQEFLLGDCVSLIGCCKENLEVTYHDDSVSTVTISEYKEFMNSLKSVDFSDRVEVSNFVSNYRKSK
CAL PDZ FP-1: human CAL PDZ-peptide interaction inhibition | purified CAL PDZ, TMR-peptide fluorescence polarization, 1 h | 330,000 tested, 0.02% active | inhibition, % at 20 µM;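 active = highest replicate inhibition of at least 40%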
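Assay system – tagged CAL PDZ protein CerCALP, purified · Timing – 1 h at RT · Compound – single point, 20 µM · Measured by – fluorescence polarization from S- and P-plane intensities, G-factor corrected · Evaluation – inhibition from polarization loss · Probe or stimulus – TMR reporter peptide T*-PRC34 · Buffer or medium – pH 7.4 phosphate-saline buffer, reducing agent, detergent, IgG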
Dyrk1A ADPGlo: blocks rat Dyrk1A kinase activity; AID 504441; 310,000 tested, 0.43% active; ADP-Glo luminescence, NFATc1 peptide; inhibition, % at 12.5 µM; in the data active = inhibition above about 50%
CAL PDZ FP-2: blocks peptide binding to the human CAL PDZ domain; Q9HD26; purified CAL PDZ, TMR-peptide fluorescence polarization, 1 h; inhibition, % at 24.9 µM; 300,000 tested, 0.92% active; AID 602252;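 active = mean inhibition of at least 30% with at least half of replicates also reaching 30%; inconclusive = no clear call, values can overlap the other calls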
A number is an active result; 0 = inactive; ? = inconclusive; - = no result given; ! = not active in a repeat.

SMILES | ALR H2O2 inh | Rtt109 HAT inh | CAL PDZ FP-1 | Dyrk1A ADPGlo | CAL PDZ FP-2
Clc1cccc(/C=N/Nc2ncnc3ccccc23)c1 | 0 | 0 | 0 | 0 | 0
COc1ccc(C(C)=O)cc1CSC(=N)N | 98.7 | 0 | 0 | 0 | -
CC(C)(C)c1ccc(N/N=C(\C#N)S(=O)(=O)C(C)(C)C)cc1 | 0 | 0 | 0 | 0 | 0
COCCCNC(=S)NNC(=S)Nc1ccccc1 | 96 | 0 | 0 | - | 0
Cc1cc(NN)nc(Cc2ccccc2)n1 | 81 | 0 | 0 | 0 | 0
Cc1ccc(NC(=O)CSc2nnc(CN3CCOCC3)n2C)cc1C | - | 0 | 0 | 0 | 0
CCn1c(SCC(=O)NC2CCCC2)nnc1-c1ccncc1 | 0 | 0 | 0 | 0 | 0
CCSc1nc(-c2ccccc2)c(C#N)c(=O)[nH]1 | 0 | 0 | 0 | 0 | 0
COc1ccc(S(=O)(=O)Cc2ccc(C(=O)N3CCN(c4cccc(C)c4)C(C)C3)o2)cc1 (stereo not drawn) | 93.5 | 0 | 0 | 0 | 0
CN1CCN(CC(=O)n2c3c(c4ccccc42)CCCC3)CC1 | 0 | 0 | 0 | 0 | 0
CCOC(=O)c1ccc(S(=O)(=O)NNC(=O)c2cccc(N(C)C)c2)cc1 | 82.1 | 0 | 0 | 0 | 0
O=C(/C=C/c1ccccc1)Nc1cccc(C(=O)NCCCc2ccccc2)c1 | - | 0 | 0 | 0 | 0
COC(C(=O)Nc1ccnn1C1CCN(C(=O)c2ccc(C)cc2)CC1)c1ccccc1 (stereo not drawn) | 0 | 0 | 0 | - | 0
COc1ccc(C2CC(=O)C=C(NNS(=O)(=O)c3ccc(C)cc3)C2)cc1 (stereo not drawn) | - | 0 | 0 | 0 | 0
C[C@@H](CN=[N+]=[N-])CN1CC[C@H](C(C)(C)C)CCC1=O | 0 | 0 | 0 | 0 | 0
O=c1[nH]c(/C=C\c2ccc(O)cc2)nc(O)c1[N+](=O)[O-] | 97 | 0 | 0 | 0 | -
Cc1cc(/C=C2\Sc3ccccc3N2C)cc(C)[n+]1CC1CCCO1 (stereo not drawn) | - | 0 | 0 | 0 | 0
CC(=O)Oc1ccc(C(=O)Nc2cccc(C(=O)Nc3ccccc3C(=O)O)c2)cc1 | 0 | 0 | 0 | 0 | 0
CC(=Nc1ccccc1O)c1sc2ccccc2c1O | 92.3 | 0 | - | 0 | 0
CCc1nc2n[nH]c(N)c2c2c1CSC(C)(C)C2 | 87 | 0 | 0 | 0 | 0
COc1ccc(NC(=O)CSc2ccc3nnc(-c4cccnc4)n3n2)cc1OC | 0 | 0 | 0 | 0 | 0
CC(CCc1ccccc1)NS(=O)(=O)c1ccccc1Cl (stereo not drawn) | 0 | 0 | 0 | 0 | 0
CCOC(=O)Cc1cc(=O)n2[nH]c(C)c(-c3ccc(OC)cc3)c2n1 | 91 | 0 | 0 | 0 | -
Cc1cc(SCC(=O)c2ccc(O)c(O)c2)nc2ccccc12 | 100 | 0 | 0 | 0 | 0
CCN1CCN(C(=O)C(NS(=O)(=O)c2ccc3nc(C)sc3c2)C(C)C)CC1 (stereo not drawn) | 92 | 0 | 0 | 0 | -
SMILES | ALR H2O2 inh | Rtt109 HAT inh | CAL PDZ FP-1 | Dyrk1A ADPGlo | CAL PDZ FP-2
Cn1ccnc1/C(=N\NC(=O)c1ccc(O)cc1)c1cccc([N+](=O)[O-])c1 | 0 | 0 | 0 | 0 | 0
O=C(NNC(=O)c1ccccc1Br)c1ccc(SCC2CCCO2)c([N+](=O)[O-])c1 (stereo not drawn) | 0 | 0 | 0 | 0 | 0
CCSC1=NSC2=NC(=O)/C(=C\c3coc4ccccc4c3=O)C(=N)N12 | 98 | 0 | 0 | 0 | 0
COc1cc(C(=O)NCC(c2ccco2)N2CCc3ccccc32)cc(OC)c1OC (stereo not drawn) | 93 | 0 | 0 | 0 | 0
COc1ccc(NC(=O)CN(C)C(=O)CN2C(=O)NC3(CCCC3)C2=O)cc1 | 0 | 0 | 0 | - | 0
Cn1cccc1C(=O)NC(=O)COC(=O)CNC(=O)CNC(=O)c1ccc(Cl)cc1Cl | 0 | 0 | 0 | 0 | 0
O=C(CN1CCN(c2ccc(O)cc2)CC1)N(C1CC1)C1CCS(=O)(=O)C1 (stereo not drawn) | 99.1 | 0 | 0 | - | 0
C=C(C)Cn1c(SCCCO)nc2c1c(=O)[nH]c(=O)n2C | 0 | 0 | - | 0 | 0
CCc1[nH]nc(C(=O)N2CCCC(Nc3cccc(F)c3)C2)c1C (stereo not drawn) | 99 | - | 0 | 0 | 0
CN(C)c1ccc(/C=N/n2c(-c3cccnc3)n[nH]c2=S)cc1 | 97.5 | - | 0 | 0 | 0
COc1ccc(OC)c(C2=NS(=O)(=O)N(C)C(C(=O)Nc3ccc(C(C)=O)cc3)=C2)c1 | 0 | 0 | 0 | 0 | 54
O=C(Cc1ccc(F)cc1)Nc1nnc(SCC(=O)NC2CCCC2)s1 | 0 | 0 | 0 | - | 0
Cn1c(CCNC(=O)OC(C)(C)C)n[nH]c1=S | 95 | 0 | 0 | 0 | 0
COc1ccc(/C=C/C(=O)C2C(=O)C=C(C)OC2=O)cc1O (stereo not drawn) | ? | 0 | 0 | 0 | 0
CCOc1cc(/C=C\c2nc(O)c([N+](=O)[O-])c(=O)[nH]2)ccc1OC(C)C | 0 | 0 | 0 | 0 | 0
COCCn1c(SCC(=O)Nc2ccc3[nH]c(=O)[nH]c3c2)nc2ccccc2c1=O | 0 | 0 | 0 | 0 | 0
Cc1nc2ccc(Br)cn2c1NC(C)(C)C | 95 | 0 | 0 | 0 | 0
Cc1ccccc1C(=O)O/N=C/c1c(N2CCOCC2)n(C)c2ccccc12 | 0 | 0 | 0 | 0 | 0
O=C(O)c1ccc(-c2ccc(/C=N/Nc3ccc([N+](=O)[O-])cc3)o2)cc1 | 0 | 50 | 0 | 0 | 0
O=C(O)c1cccc(-n2c(/C=C/c3ccccc3)nc3ccccc3c2=O)c1 | 78.2 | 0 | 0 | 0 | 0
Brc1csc(C=Nc2ccc3c(c2)OCCOCCOCCOCCO3)c1 | 99.6 | 0 | 0 | 0 | 0
COc1ccc(/C=C(/C#N)C(=O)Nc2cccc([N+](=O)[O-])c2)cc1C(=O)O | 97 | 0 | 0 | 0 | 0
CCOc1ccc(C2NC(=O)C(C#N)=C(S)N2c2ccc(C)cc2)cc1OC (stereo not drawn) | 0 | ? | 0 | 0 | 0
Cc1ccc(Cn2cnc3ccccc32)cc1C | 0 | 0 | 0 | 0 | 0
O=c1c2cc(F)ccc2sn1-c1ccccc1 | 0 | 132 | 0 | 0 | 0
SMILES | ALR H2O2 inh | Rtt109 HAT inh | CAL PDZ FP-1 | Dyrk1A ADPGlo | CAL PDZ FP-2
Cn1c(C(=O)NCc2ccccn2)cc2c(=O)n(C)c3ccccc3c21 | 0 | 0 | 0 | 0 | -
O=C(Nc1ccccc1F)c1ccc(CN2CCc3ccccc3C2)cc1 | 0 | 0 | - | 0 | 132
Cc1ccc(S(C)(=O)=O)cc1C(=O)Nc1ccc(S(=O)(=O)Nc2nccs2)cc1 | 97 | 0 | 0 | 0 | 0
COc1ccc(CCC(C)Nc2cccc(C)c2)cc1 (stereo not drawn) | 99.0 | 0 | 0 | 0 | -
N=C1SCC(=O)N1c1ncc(Cc2ccccc2Cl)s1 | - | 0 | 0 | 0 | 30
CCOCCCn1c(-c2ccc(Cl)cc2)n[nH]c1=S | 0 | 0 | 0 | 0 | 0
O=C(NC(=S)NNC(=O)c1ccccc1O)c1ccccc1 | 0 | 0 | 0 | 0 | 0
CCOC(=O)C(Cc1ccccc1)c1ccnc2ncnn12 (stereo not drawn) | 0 | 0 | 0 | 0 | 34
Cc1noc(C)c1CSc1nc2ccccc2n1CCc1ccccc1 | 95 | 0 | 0 | 0 | 0
O=C(CSc1n[nH]c(-c2ccccc2F)n1)NCC(=O)Nc1ccc(F)c(F)c1F | 0 | 0 | 0 | 0 | 0
Cc1c(Cl)c(C(=O)NNC(=S)Nc2ccccc2)nn1C | 91 | 0 | 0 | 0 | 0
COc1ccccc1N1CCN(/N=C/c2ccc(C(=O)O)cc2)CC1 | 0 | 0 | 0 | 0 | 0
